Activity calls are given as the source filed them. No cut-off for these calls is given here.
Columns and labels:
Nucleic Acid [1] = assay: Binding affinity to human telomeric G4 DNA of sequence 5'-FAM-d(GGG[TTAGGG]3)-TAMRA-3' assessed as change in melting temperature by FRET DNA melting assay; type: nucleic-acid assay
Nucleic Acid [2] = assay: Binding affinity to human Duplex DNA of sequence 5'-FAM-dTATAGCTATA-HEG-TATAGCTATA-TAMRA-3' assessed as change in melting temperature by FRET DNA melting assay; type: nucleic-acid assay
A549 [3] = assay: Cytotoxicity against human A549 cell after 72 hrs by SRB assay; type: functional, cell-based; conditions: A549, 72 h
MCF7 (Homo sapiens) [4] = assay: Cytotoxicity against human MCF7 cell after 72 hrs by SRB assay; conditions: MCF7, 72 h
IMR-90 (Homo sapiens) = assay: Cytotoxicity against human IMR90 cell after 72 hrs by SRB assay; conditions: IMR-90, 72 h
MCF7 [5] = assay: Cytotoxic activity in human MCF7 cell assessed by number of scenescence cell at 5 uM after 4 weeks; type: functional
How it was run: (§1)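 Long-term MCF7 or A549 cultures were dosed at the start and then re-dosed three times weekly. At each re-dose the medium was discarded, cells were PBS-washed, and fresh medium plus compound was added. For staining, 1 × 10^5 cells per well were plated in medium with compound. After 24 h they were stained for senescence-associated β-galactosidase, and blue cells were counted by microscopy.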

MCF7 [6] = assay: Cytotoxic activity in human MCF7 cell assessed by number of scenescence cell at 5 uM after 5 weeks; type: functional; how it was run: as §1
MCF7 [7] = assay: Cytotoxic activity in human MCF7 cell assessed by number of scenescence cell at 15 uM after 4 weeks; type: functional; how it was run: as §1
MCF7 [8] = assay: Cytotoxic activity in human MCF7 cell assessed by number of scenescence cell at 15 uM after 5 weeks; type: functional; how it was run: as §1
Nucleic Acid [9] = assay: Telomere shortening in DNA assessed by measuring telomere length after 6 weeks; type: nucleic-acid assay
[10] = biological target: Telomerase reverse transcriptase (Homo sapiens) (UniProt O14746); assay: Inhibition of Telomerase by TRAP-LIG assay
MCF7 [11] = assay: Cytotoxicity against human MCF7 by SRB assay; type: functional, cell-based
MCF7 [12] = assay: Cytotoxic activity in human MCF7 cell assessed as number of scenescence cell at 10 uM after 1 week; type: functional; how it was run: as §1
MCF7 [13] = assay: Cytotoxic activity in human MCF7 cell assessed as number of scenescence cell at 10 uM after 3 weeks; type: functional; how it was run: as §1
MCF7 [14] = assay: Cytotoxic activity in human MCF7 cell assessed as number of scenescence cell at 10 uM after 4 weeks; type: functional; how it was run: as §1
MCF7 [15] = assay: Cytotoxic activity in human MCF7 cell assessed as number of scenescence cell at 10 uM after 5 weeks; type: functional; how it was run: as §1
MCF7 [16] = assay: Cytotoxic activity in human MCF7 cell assessed by number of scenescence cell at 25 uM after 1 week; type: functional; how it was run: as §1
MCF7 [17] = assay: Cytotoxic activity in human MCF7 cell assessed by number of scenescence cell at 25 uM after 3 weeks; type: functional; how it was run: as §1
MCF7 [18] = assay: Cytotoxic activity in human MCF7 cell assessed by number of scenescence cell at 35 uM after 1 week; type: functional; how it was run: as §1
A549 [19] = assay: Cytotoxic activity in human A549 cell assessed by number of scenescence cell at 10 uM after 1 weeks; type: functional; how it was run: as §1
A549 [20] = assay: Cytotoxic activity in human A549 cell assessed by number of scenescence cell at 10 uM after 3 weeks; type: functional; how it was run: as §1
A549 [21] = assay: Cytotoxic activity in human A549 cell assessed by number of scenescence cell at 10 uM after 4 weeks; type: functional; how it was run: as §1
A549 [22] = assay: Cytotoxic activity in human A549 cell assessed by number of scenescence cell at 10 uM after 5 weeks; type: functional; how it was run: as §1
A549 [23] = assay: Cytotoxic activity in human A549 cell assessed by number of scenescence cell at 25 uM after 1 week; type: functional; how it was run: as §1
A549 [24] = assay: Cytotoxic activity in human A549 cell assessed by number of scenescence cell at 25 uM after 3 weeks; type: functional; how it was run: as §1
A549 [25] = assay: Cytotoxic activity in human A549 cell assessed by number of scenescence cell at 25 uM after 4 weeks; type: functional; how it was run: as §1
A549 [26] = assay: Cytotoxic activity in human A549 cell assessed by number of scenescence cell at 25 uM after 5 weeks; type: functional; how it was run: as §1
A549 [27] = assay: Cytotoxic activity in human A549 cell assessed by number of scenescence cell at 35 uM after 1 week; type: functional; how it was run: as §1
A549 [28] = assay: Cytotoxic activity in human A549 cell assessed by number of scenescence cell at 35 uM after 3 weeks; type: functional; how it was run: as §1
A549 [29] = assay: Cytotoxic activity in human A549 cell assessed by number of scenescence cell at 35 uM after 4 weeks; type: functional; how it was run: as §1
A549 [30] = assay: Cytotoxic activity in human A549 cell assessed by number of scenescence cell at 35 uM after 5 weeks; type: functional; how it was run: as §1
MCF7 (Homo sapiens) [31] = assay: Cytotoxicity against human MCF7 at 10 uM by assessed as population doublings SRB assay
[32] = Cytotoxicity against human IMR90 cell after 72 hrs by SRB assay; type: cell-based; conditions: IMR-90, 72 h
MCF7 [33] = assay: Cytotoxicity against human MCF7 cell after 72 hrs by SRB assay; type: functional, cell-based; conditions: MCF7, 72 h

Chain of Telomerase reverse transcriptase (Homo sapiens) (O14746 whole entry): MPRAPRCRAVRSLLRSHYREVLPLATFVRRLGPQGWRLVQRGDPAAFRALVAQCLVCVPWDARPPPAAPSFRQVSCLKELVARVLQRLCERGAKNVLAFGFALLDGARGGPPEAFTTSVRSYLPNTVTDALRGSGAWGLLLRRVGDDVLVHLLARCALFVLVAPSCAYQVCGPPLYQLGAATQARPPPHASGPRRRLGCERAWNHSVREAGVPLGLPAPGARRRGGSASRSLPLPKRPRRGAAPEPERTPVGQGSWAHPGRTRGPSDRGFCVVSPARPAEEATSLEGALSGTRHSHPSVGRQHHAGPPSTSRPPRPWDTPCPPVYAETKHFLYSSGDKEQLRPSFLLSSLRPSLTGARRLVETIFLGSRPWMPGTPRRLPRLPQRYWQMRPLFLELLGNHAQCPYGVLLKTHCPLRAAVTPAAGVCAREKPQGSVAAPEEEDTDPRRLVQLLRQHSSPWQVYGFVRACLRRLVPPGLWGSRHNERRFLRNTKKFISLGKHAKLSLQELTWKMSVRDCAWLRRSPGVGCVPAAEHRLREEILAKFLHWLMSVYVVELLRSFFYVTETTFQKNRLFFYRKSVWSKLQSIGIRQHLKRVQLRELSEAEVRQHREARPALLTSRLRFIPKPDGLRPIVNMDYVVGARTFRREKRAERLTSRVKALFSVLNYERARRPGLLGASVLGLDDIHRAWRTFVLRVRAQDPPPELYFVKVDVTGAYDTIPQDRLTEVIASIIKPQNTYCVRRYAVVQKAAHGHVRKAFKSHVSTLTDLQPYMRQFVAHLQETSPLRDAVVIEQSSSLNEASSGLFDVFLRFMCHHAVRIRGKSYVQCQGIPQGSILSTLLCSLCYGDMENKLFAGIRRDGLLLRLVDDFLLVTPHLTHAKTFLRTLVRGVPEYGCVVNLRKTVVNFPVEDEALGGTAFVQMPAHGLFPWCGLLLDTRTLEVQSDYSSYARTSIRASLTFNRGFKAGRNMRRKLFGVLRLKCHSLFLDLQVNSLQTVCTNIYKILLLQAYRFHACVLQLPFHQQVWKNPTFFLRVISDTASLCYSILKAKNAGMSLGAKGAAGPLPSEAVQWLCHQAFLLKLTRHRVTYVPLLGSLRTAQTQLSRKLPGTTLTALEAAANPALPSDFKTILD

Compound: O=C(CCN1CCOCC1)Nc1ccc(NC(=O)c2cccc3c(=O)c4cccc(C(=O)Nc5ccc(NC(=O)CCN6CCOCC6)cc5)c4[nH]c23)cc1
- ΔTm (Nucleic Acid [1]): 19 °C
- ΔTm (Nucleic Acid [2]): 0 °C
- IC50 (A549 [3]): > 100 µM
- IC50 (MCF7 (Homo sapiens) [4]): > 100 µM
- IC50 (IMR-90 (Homo sapiens)): > 100 µM

Compound: O=C(CCN1CCCCC1)Nc1ccc(NC(=O)c2cccc3c(=O)c4cccc(C(=O)Nc5ccc(NC(=O)CCN6CCCCC6)cc5)c4[nH]c23)cc1
- ΔTm (Nucleic Acid [1]): 31 °C
- ΔTm (Nucleic Acid [2]): 1.5 °C
- IC50 (A549 [3]): > 100 µM
- IC50 (IMR-90 (Homo sapiens)): > 100 µM

Compound: CN(C)CCCNc1ccc(NC(=O)c2cccc3c(=O)c4cccc(C(=O)Nc5ccc(NCCCN(C)C)cc5)c4[nH]c23)cc1
- ΔTm (Nucleic Acid [1]): 31 °C
- ΔTm (Nucleic Acid [2]): 2.5 °C
- IC50 (A549 [3]): > 100 µM
- IC50 (IMR-90 (Homo sapiens)): > 100 µM

Compound: O=C(CN1CCCC1)Nc1ccc(NC(=O)c2cccc3c(=O)c4cccc(C(=O)Nc5ccc(NC(=O)CN6CCCC6)cc5)c4[nH]c23)cc1
- ΔTm (Nucleic Acid [1]): 25.5 °C
- ΔTm (Nucleic Acid [2]): 0.5 °C
- IC50 (A549 [3]): > 100 µM
- IC50 (IMR-90 (Homo sapiens)): > 100 µM

Compound: O=C(Nc1ccc(NCCCN2CCOCC2)cc1)c1cccc2c(=O)c3cccc(C(=O)Nc4ccc(NCCCN5CCOCC5)cc4)c3[nH]c12
- ΔTm (Nucleic Acid [1]): 20 °C
- ΔTm (Nucleic Acid [2]): 0 °C
- IC50 (A549 [3]): > 100 µM
- IC50 (MCF7 (Homo sapiens) [4]): > 100 µM
- IC50 (IMR-90 (Homo sapiens)): > 100 µM

Compound: O=C(CCNC1CCCCC1)Nc1ccc(NC(=O)c2cccc3c(=O)c4cccc(C(=O)Nc5ccc(NC(=O)CCNC6CCCCC6)cc5)c4[nH]c23)cc1
- ΔTm (Nucleic Acid [1]): 24.5 °C
- ΔTm (Nucleic Acid [2]): 0 °C
- IC50 (A549 [3]): 31 µM
- IC50 (IMR-90 (Homo sapiens)): > 100 µM

Compound: CN(C)CCC(=O)Nc1ccc(NC(=O)c2cccc3c(=O)c4cccc(C(=O)Nc5ccc(NC(=O)CCN(C)C)cc5)c4[nH]c23)cc1
- ΔTm (Nucleic Acid [1]): 32 °C
- ΔTm (Nucleic Acid [2]): 2.5 °C
- IC50 (A549 [3]): 15 µM
- Activity (MCF7 [5]): 2%
- Activity (MCF7 [6]): 2%
- Activity (MCF7 [7]): 0%
- Activity (MCF7 [8]): 5%
- Activity (Nucleic Acid [9]): inactive
- Activity [10]: inactive
- IC50 (IMR-90 (Homo sapiens)): > 100 µM

Compound: O=C(CCC(=O)N1CCCC1)Nc1ccc(NC(=O)c2cccc3c(=O)c4cccc(C(=O)Nc5ccc(NC(=O)CCC(=O)N6CCCC6)cc5)c4[nH]c23)cc1
- ΔTm (Nucleic Acid [1]): 0 °C
- ΔTm (Nucleic Acid [2]): 0 °C
- IC50 (A549 [3]): 27 µM
- IC50 (IMR-90 (Homo sapiens)): > 100 µM

Compound: O=C(Nc1ccc(NCCCN2CCCC2)cc1)c1cccc2c(=O)c3cccc(C(=O)Nc4ccc(NCCCN5CCCC5)cc4)c3[nH]c12
- ΔTm (Nucleic Acid [1]): 33 °C
- ΔTm (Nucleic Acid [2]): 2.5 °C
- IC50 (A549 [3]): 66 µM
- IC50 (IMR-90 (Homo sapiens)): > 100 µM

Compound: O=C(CCCN1CCCC1)Nc1ccc(NC(=O)c2cccc3c(=O)c4cccc(C(=O)Nc5ccc(NC(=O)CCCN6CCCC6)cc5)c4[nH]c23)cc1
- ΔTm (Nucleic Acid [1]): 15 °C
- ΔTm (Nucleic Acid [2]): 0 °C
- IC50 (A549 [3]): 8 µM
- IC50 (IMR-90 (Homo sapiens)): > 100 µM

Compound: O=C(CCN1CCCC1)Nc1ccc(NC(=O)c2cccc3c(=O)c4cccc(C(=O)Nc5ccc(NC(=O)CCN6CCCC6)cc5)c4[nH]c23)cc1
- ΔTm (Nucleic Acid [1]): 34 °C
- ΔTm (Nucleic Acid [2]): 2.5 °C
- IC50 (A549 [3]): 16 µM
- IC50 (IMR-90 (Homo sapiens)): > 100 µM

Compound: O=C(CCN1CCCC1)Nc1cccc(NC(=O)c2cccc3c(=O)c4cccc(C(=O)Nc5cccc(NC(=O)CCN6CCCC6)c5)c4[nH]c23)c1
- ΔTm (Nucleic Acid [1]): 29 °C
- ΔTm (Nucleic Acid [2]): 3 °C
- IC50 (A549 [3]): > 100 µM
- IC50 (MCF7 [11]): 84 µM
- Activity (MCF7 [12]): 2%
- Activity (MCF7 [13]): 3%
- Activity (MCF7 [14]): 0%
- Activity (MCF7 [15]): 1%
- Activity (MCF7 [16]): 3%
- Activity (MCF7 [17]): 25%
- Activity (MCF7 [18]): 12%
- Activity (A549 [19]): 0%
- Activity (A549 [20]): 12%
- Activity (A549 [21]): 0%
- Activity (A549 [22]): 0%
- Activity (A549 [23]): 9%
- Activity (A549 [24]): 21%
- Activity (A549 [25]): 0%
- Activity (A549 [26]): 0%
- Activity (A549 [27]): 8%
- Activity (A549 [28]): 30%
- Activity (A549 [29]): 0%
- Activity (A549 [30]): 0%
- Activity (Nucleic Acid [9]): inactive
- Activity [10]: inactive
- IC50 (IMR-90 (Homo sapiens)): > 100 µM
- Activity (MCF7 (Homo sapiens) [31]): 17.5

Compound: Cn1cc(NC(=O)c2cccc3c(=O)c4cccc(C(=O)Nc5cc(C(=O)NCCCN6CCCC6)n(C)c5)c4[nH]c23)cc1C(=O)NCCCN1CCCC1
- ΔTm (Nucleic Acid [1]): 15 °C
- ΔTm (Nucleic Acid [2]): 0 °C
- IC50 (A549 [3]): 21 µM
- IC50 (IMR-90 (Homo sapiens)): > 100 µM

Compound: O=C(CCn1ccnc1)Nc1ccc(NC(=O)c2cccc3c(=O)c4cccc(C(=O)Nc5ccc(NC(=O)CCn6ccnc6)cc5)c4[nH]c23)cc1
- ΔTm (Nucleic Acid [1]): 15 °C
- ΔTm (Nucleic Acid [2]): 0.5 °C
- IC50 (A549 [3]): 19 µM
- IC50 (IMR-90 (Homo sapiens)): > 100 µM

Compound: CN1CCN(CCCNc2ccc(NC(=O)c3cccc4c(=O)c5cccc(C(=O)Nc6ccc(NCCCN7CCN(C)CC7)cc6)c5[nH]c34)cc2)CC1
- ΔTm (Nucleic Acid [1]): 28 °C
- ΔTm (Nucleic Acid [2]): 1.5 °C
- IC50 (A549 [3]): > 100 µM
- IC50 (IMR-90 (Homo sapiens)): > 100 µM

Compound: O=C(CCN1CCCC1)Nc1ccc(NC(=O)c2cccc3c(=O)c4ccccc4[nH]c23)cc1
- ΔTm (Nucleic Acid [1]): 11 °C
- ΔTm (Nucleic Acid [2]): 0.5 °C
- IC50 (A549 [3]): 16 µM
- IC50 (MCF7 (Homo sapiens) [4]): 9 µM
- IC50 (IMR-90 (Homo sapiens)): 7.5 µM

Compound: O=C(CCCCN1CCCC1)Nc1ccc(NC(=O)c2cccc3c(=O)c4cccc(C(=O)Nc5ccc(NC(=O)CCCCN6CCCC6)cc5)c4[nH]c23)cc1
- ΔTm (Nucleic Acid [1]): 22.5 °C
- ΔTm (Nucleic Acid [2]): 0.75 °C
- IC50 [32]: 2 µM
- IC50 (A549 [3]): 43 µM
- IC50 (MCF7 [33]): > 100 µM

Compound: CN1CCN(CCC(=O)Nc2ccc(NC(=O)c3cccc4c(=O)c5cccc(C(=O)Nc6ccc(NC(=O)CCN7CCN(C)CC7)cc6)c5[nH]c34)cc2)CC1
- ΔTm (Nucleic Acid [1]): 31 °C
- ΔTm (Nucleic Acid [2]): 1.5 °C
- IC50 (A549 [3]): > 100 µM
- IC50 (IMR-90 (Homo sapiens)): > 100 µM

Compound: CN(C)CCCNC(=O)c1cccc2c(=O)c3cccc(C(=O)NCCCN(C)C)c3[nH]c12
- ΔTm (Nucleic Acid [1]): 7 °C
- ΔTm (Nucleic Acid [2]): 1 °C
- IC50 (A549 [3]): 62 µM
- IC50 (IMR-90 (Homo sapiens)): > 100 µM

Reference: ChEMBL document CHEMBL1155326, “Design, synthesis and evaluation of 4,5-di-substituted acridone ligands with high G-quadruplex affinity and selectivity, together with low toxicity to normal cells” (Bioorg Med Chem Lett, 2009)
